Data: ChEMBL document CHEMBL1158558, “Design of potential reverse transcriptase inhibitor containing Isatin nucleus using molecular modeling studies” (Bioorg Med Chem, 2010)

Target: Human immunodeficiency virus type 1 reverse transcriptase (Human immunodeficiency virus 1) (UniProt Q72547)
Experiment: Inhibition of HIV1 RT after 1 hr by ELISA relative to control
Design: concentration or dose not given beside the values
Settings: concentration not given here
Method in brief: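 RT inhibitors, diluted in lysis buffer, were mixed with reaction mixture and incubated 1 h at 37 °C. Samples were then transferred to microplate modules for 1 h at 37 °C and washed. Anti-DIG-POD (200 mU/ml) was added for 1 h at 37 °C, then washed again. ABTS substrate was developed at 15–25 °C for 10–30 min, and absorbance was read at 405 nm.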

SMILES	inhibition
Cc1ccc2c(c1)/C(=N/n1cnnc1)C(=O)N2CN1CCCCC1	89%
Cc1ccc2c(c1)/C(=N/n1cnnc1)C(=O)N2CN1CCNCC1	90.9%
Cc1ccc2c(c1)/C(=N/n1cnnc1)C(=O)N2CN(C)C	69.1%
CNc1ccc(CN2C(=O)/C(=N\n3cnnc3)c3cc(C)ccc32)cc1	0%
Cc1ccc2c(c1)/C(=N/n1cnnc1)C(=O)N2CN1CCOCC1	84.1%
